Assay [1] concerns the target T1, PYL1 (Arabidopsis thaliana, UniProt Q8VZS8).
T1 sequence (Q8VZS8 1-221): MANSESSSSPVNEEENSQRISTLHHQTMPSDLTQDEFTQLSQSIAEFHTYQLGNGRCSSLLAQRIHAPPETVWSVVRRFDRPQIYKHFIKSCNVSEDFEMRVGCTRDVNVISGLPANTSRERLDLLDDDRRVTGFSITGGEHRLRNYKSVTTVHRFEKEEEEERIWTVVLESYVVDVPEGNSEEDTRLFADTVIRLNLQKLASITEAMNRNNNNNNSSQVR
Put plainly: ITC binding to PYL1. The method in brief: (§1)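 Full-length N-terminal His6-tagged receptor was expressed in E. coli BL21(DE3) and purified by Ni-NTA, ion exchange and gel filtration, with the tag removed. ITC ran at 25 °C in 25 mM HEPES, 100 mM NaCl, pH 7.5, using degassed ligand dissolved in the same buffer. Final protein was 50–100 μM and ligand 500–1000 μM.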

Another assay addresses T2, PYR1 (Arabidopsis thaliana, UniProt O49686).
T2 sequence (O49686 1-191): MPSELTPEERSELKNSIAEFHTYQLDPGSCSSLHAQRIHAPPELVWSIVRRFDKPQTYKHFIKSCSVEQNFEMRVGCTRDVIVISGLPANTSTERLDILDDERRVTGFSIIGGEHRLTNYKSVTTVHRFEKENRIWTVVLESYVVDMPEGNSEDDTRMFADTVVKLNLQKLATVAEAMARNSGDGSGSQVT
Put plainly: ITC binding to PYR1. The settings on record: PYR1 wild type. The method in brief: as §1

Assay [2] concerns HAB1 with PYR1, PYL1, PYL2, PYL3, PYL5, PYL6 and PYL10. The assay can be described thus: Phosphatase assay, HAB1 with all seven tested PYLs. The format is biochemical, Arabidopsis thaliana. The settings on record: 5 μM ABA. The method in brief: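 Recombinant His-tagged HAB1 phosphatase activity was measured with a Ser/Thr phosphatase assay system. Receptor:HAB1 was 0.4:0.4 μM (1:1) for PYR1, PYL1, PYL2 and PYL3, and 0.8:0.4 μM (2:1) for PYL5, PYL6 and PYL10. Mixtures were incubated with 5 μM ABA, 50 μM test compound, or both. Three biological replicates were run.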

Assay [3] has as its system Arabidopsis thaliana seeds (WT Col-0 and mutants). The assay can be described thus: Seed germination assay. The format is in vivo. The settings on record: ABA 1 µM. The method in brief: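 WT Col-0 and mutant seeds (pyr1/pyl1/pyl2/pyl4, pyl3/pyl7/pyl9/pyl11/pyl12, PYL4 overexpression) were stratified for 4 days. They were sown on half-strength MS agar with 1% sucrose containing 0.05% DMSO, 1 µM ABA, 1 µM test compound, or both. Each treatment used 40 seeds per plate on three plates, at 22 °C under long days. Seeds were scored daily as germinated when green cotyledons appeared.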

Assay [4] relates to Arabidopsis WT (Col) seedlings. The assay can be described thus: RNA-Seq transcriptome analysis. The format is in vivo, Arabidopsis thaliana. The settings on record: ten-day-old plants, 50 μM, 3 h. The method in brief:
(§2)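 Ten-day-old WT Col seedlings were mock-treated or exposed to 50 μM ABA or test compound for 3 h, in biological duplicates. Total RNA was sequenced as 50 bp paired-end reads, about 20 million per sample. Reads were mapped to the Arabidopsis gene model and counted per gene, then tested for differential expression. DEGs were subjected to GO analysis.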

Assay [5] concerns Arabidopsis WT (Col) seedlings. Put plainly: GO analysis of DEGs. The format is in vivo, Arabidopsis thaliana. The settings on record: unique DEGs. The method in brief: as §2
The target in a further assay is T3, PYR1 dimer (Arabidopsis thaliana, UniProt O49686).
T3 sequence (O49686 1-191): T2 sequence (O49686 1-191)
Put plainly: SEC-MALLS protein oligomeric state. The settings on record: 1 mM chemical(s), PYR1 80 μM. Summed up: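 Size exclusion used a Superdex S200 column in 20 mM Tris pH 7.5, 150 mM NaCl, 1 mM β-mercaptoethanol, at 20 °C and 0.5 ml/min. The equilibration buffer held 1 mM ABA, 1 mM test compound, or both. Receptor was injected at 80 μM. Weight-averaged molar mass was calculated from on-line MALLS with a 690 nm laser.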

Assay [6] deals with T1, PYL1. The settings on record: PYL1, literature value; cited from earlier work.
In a further assay the test system is seed germination. The settings on record: cited from earlier work.

Each structure is given as a SMILES string. Where two headings read alike, the source gives them in different places.

In the case of `CC1=CC(=O)CC(C)(C)[C@@]1(O)/C=C/C(C)=C\C(=O)O` [ABA, Abscisic acid], the Kd – broadly, the concentration at which binding is half-saturated – on PYL1 [1] is 23.5 µM; on PYR1, 22 µM; at PYL1 [6], roughly 50 µM. Further, the “inhibition of HAB1 activity” value in assay [2] was no less than 70%. Further, the germination rate entry in [3] (4OE seeds), in [3] (3791112 seeds) and in assay [3] (WT seeds) was “lower than 30%” throughout. The germination phenotype entry in [3] (1124 (pyr1/pyl1/pyl2/pyl4) seeds) is on record as “ABA insensitive phenotype”. The “number of genes specifically responsive” value in assay [4] worked out at 2602. In addition, in assay [4] (relative to DMSO), the “number of differentially expressed genes (DEGs) induced” value came to 3366. In addition, the “number of genes involved in seed germination induced (GO:0009845)” value in [5] was found to be 28. Besides, at PYR1 dimer, the “elution volume of PYR1” value is 16.02 to 17.05 mL. Moreover, at PYR1 dimer (dimer theoretical 43 kDa), the “molecular mass of PYR1” value worked out at 22 ± 2 kDa.

As for `N#Cc1c(C2CC2)cc(CC(=O)NC2(C(=O)O)CCCCC2)cc1C1CC1` [opabactin], the “activity in inhibiting seed germination relative to ABA” value with seed germination is given as ~ 10 fold.

The values are drawn from publication PMC11401921 (Nature Communications, 2024).
